# What was measured:
# [1] = molecular target: NAD(P)H dehydrogenase [quinone] 1 (Mus musculus) (UniProt Q64669); experiment: Induction of quinone reductase-1 activity in mouse BPrc1 cells after 48 hrs by MTT assay; assay type: cell-based
# [2] = molecular target: NAD(P)H dehydrogenase [quinone] 1 (Mus musculus) (UniProt Q64669); experiment: Induction of quinone reductase-1 activity in mouse Hepa-1c1c7 cells assessed as induction ratio after 48 hrs by MTT assay relative to control; assay type: cell-based
# Procedure, shortened: (§1)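 Hepa 1c1c7 murine hepatoma cells exposed to compound (max 50 μM) for 48 h in 96-well format, then permeabilized with digitonin. QR1 activity read as NADPH-dependent menadiol-mediated MTT reduction to formazan, absorbance 595 nm; crystal violet total-protein assay in parallel. CD = concentration doubling activity, determined only where induction ratio > 2. Three independent experiments in duplicate; 4′-bromoflavone positive control.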
# [3] = molecular target: NAD(P)H dehydrogenase [quinone] 1 (Mus musculus) (UniProt Q64669); experiment: Induction of quinone reductase-1 activity in mouse Hepa-1c1c7 cells after 48 hrs by MTT assay; assay type: cell-based; procedure, shortened: as §1
# [4] = Inhibition of TNFalpha-induced NF-kappaB activity expressed in HEK293 cells by luciferase reporter gene assay; assay type: cell-based; conditions: Homo sapiens
# [5] = molecular target: T1, Nitric oxide synthase, inducible (Mus musculus) (UniProt P29477); experiment: Inhibition of LPS-induced iNOS activity in mouse RAW 264.7 cells assessed as inhibition of NO production at 50 uM pretreated with compound for 30 mins before LPS challenge after 24 hrs by Griess reagent method; assay type: cell-based
# T1 sequence (whole entry): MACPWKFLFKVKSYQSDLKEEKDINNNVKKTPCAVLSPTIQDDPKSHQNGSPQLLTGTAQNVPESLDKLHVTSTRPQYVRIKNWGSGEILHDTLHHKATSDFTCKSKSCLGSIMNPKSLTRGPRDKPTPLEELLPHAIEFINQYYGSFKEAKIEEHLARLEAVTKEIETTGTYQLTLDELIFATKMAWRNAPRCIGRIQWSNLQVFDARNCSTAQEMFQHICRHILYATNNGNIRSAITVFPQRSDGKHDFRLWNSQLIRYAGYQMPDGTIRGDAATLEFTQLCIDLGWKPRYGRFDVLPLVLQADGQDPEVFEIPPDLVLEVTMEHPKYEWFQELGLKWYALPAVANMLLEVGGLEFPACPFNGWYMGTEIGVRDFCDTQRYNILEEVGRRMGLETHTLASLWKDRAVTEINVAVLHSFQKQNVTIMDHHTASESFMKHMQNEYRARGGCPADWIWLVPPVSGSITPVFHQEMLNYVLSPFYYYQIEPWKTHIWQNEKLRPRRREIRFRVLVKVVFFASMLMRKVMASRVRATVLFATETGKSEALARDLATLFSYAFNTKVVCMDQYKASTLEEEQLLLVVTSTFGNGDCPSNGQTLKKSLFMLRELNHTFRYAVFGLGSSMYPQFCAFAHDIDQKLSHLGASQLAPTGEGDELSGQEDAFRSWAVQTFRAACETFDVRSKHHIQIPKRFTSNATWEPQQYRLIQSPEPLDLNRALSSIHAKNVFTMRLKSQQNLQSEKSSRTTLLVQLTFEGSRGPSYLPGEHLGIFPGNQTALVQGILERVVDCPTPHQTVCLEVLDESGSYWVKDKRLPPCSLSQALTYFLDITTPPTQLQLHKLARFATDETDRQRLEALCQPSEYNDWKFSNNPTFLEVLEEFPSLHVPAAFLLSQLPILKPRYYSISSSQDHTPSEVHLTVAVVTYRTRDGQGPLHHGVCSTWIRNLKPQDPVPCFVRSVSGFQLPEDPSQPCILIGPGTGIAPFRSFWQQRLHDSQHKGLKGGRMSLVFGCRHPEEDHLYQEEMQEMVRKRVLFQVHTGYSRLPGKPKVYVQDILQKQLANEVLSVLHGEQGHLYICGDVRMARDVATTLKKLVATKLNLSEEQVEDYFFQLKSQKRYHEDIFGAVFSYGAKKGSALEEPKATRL
# [6] = molecular target: T2, Nitric oxide synthase, inducible (Mus musculus, UniProt P29477); experiment: Inhibition of LPS-induced iNOS activity in mouse RAW 264.7 cells assessed as inhibition of NO production pretreated with compound for 30 mins before LPS challenge after 24 hrs by Griess reagent method; assay type: cell-based
# T2 sequence (P29477 whole entry): T1 sequence (whole entry)
# HEK293 = experiment: Inhibition of TNFalpha-induced NF-kappaB activity expressed in HEK293 cells at 50 uM by luciferase reporter gene assay; assay type: cell-based; conditions: Homo sapiens
# Aromatase [7] = molecular target: T3, Aromatase (Homo sapiens, UniProt P11511); conditions: 0.5 h, read-out: INH
# T3 sequence (P11511 whole entry): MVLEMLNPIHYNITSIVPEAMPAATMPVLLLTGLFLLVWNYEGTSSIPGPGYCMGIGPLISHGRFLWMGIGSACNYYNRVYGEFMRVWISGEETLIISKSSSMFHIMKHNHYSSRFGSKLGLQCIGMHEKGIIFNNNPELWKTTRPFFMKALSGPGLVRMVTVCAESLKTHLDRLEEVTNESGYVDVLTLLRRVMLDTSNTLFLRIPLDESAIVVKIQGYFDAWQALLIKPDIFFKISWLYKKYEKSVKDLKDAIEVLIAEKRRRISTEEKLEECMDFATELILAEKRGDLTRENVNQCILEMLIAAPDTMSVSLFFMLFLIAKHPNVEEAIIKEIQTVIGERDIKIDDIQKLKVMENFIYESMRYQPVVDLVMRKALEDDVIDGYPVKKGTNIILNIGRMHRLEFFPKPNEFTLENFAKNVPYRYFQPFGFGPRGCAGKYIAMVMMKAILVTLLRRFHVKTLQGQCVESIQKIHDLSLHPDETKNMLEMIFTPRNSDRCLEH
# Aromatase [8] = molecular target: T3, Aromatase
# [9] = molecular target: NAD(P)H dehydrogenase [quinone] 1 (Mus musculus) (UniProt Q64669); experiment: Induction of quinone reductase-1 activity in mouse TAOc1BPrc1 cells after 48 hrs by MTT assay; assay type: cell-based
# Sequence of NAD(P)H dehydrogenase [quinone] 1 (Mus musculus) (Q64669 whole entry): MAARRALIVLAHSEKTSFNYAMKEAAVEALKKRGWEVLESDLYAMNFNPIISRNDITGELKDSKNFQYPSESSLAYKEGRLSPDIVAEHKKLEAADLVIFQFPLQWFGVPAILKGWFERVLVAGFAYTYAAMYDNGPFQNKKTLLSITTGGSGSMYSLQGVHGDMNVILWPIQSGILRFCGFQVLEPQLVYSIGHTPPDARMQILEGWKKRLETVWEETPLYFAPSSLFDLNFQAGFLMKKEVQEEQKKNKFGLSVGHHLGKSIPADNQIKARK
SMILES,CD [1] [µM],CD [3] [µM],further results
Clc1cccc(Cl)c1-c1nc(-c2ccccc2)cs1,> 50,,
COc1cccc(-c2nsc(-c3cccc(OC)c3)n2)c1,> 50,,
Cc1ccc(Br)cc1-c1nsc(-c2ccc(Br)cc2C)n1,,> 50,Ratio [2]: 2.3
COc1cccc(-c2csc(-c3cccc(Cl)c3Cl)n2)c1,> 50,> 50,
COc1cccc(-c2csc(-c3cc(OC)ccc3F)n2)c1,> 50,> 50,
Cc1c(Cl)cccc1-c1nc(-c2ccccc2)cs1,> 50,,
COc1cccc(-c2csc(-c3ccccc3)n2)c1,,,IC50 [4]: 31.6 µM; inhibition [5]: 62%; IC50 [6]: 45.3 µM; inhibition (HEK293): 64%; inhibition at 50 µM (Aromatase [7]): 27.1%; IC50 (Aromatase [8]): > 50 µM
COc1cccc(-c2csc(-c3cccc(OC)c3)n2)c1,,,IC50 [4]: 20.3 µM; IC50 [6]: > 50 µM; IC50 (Aromatase [8]): > 50 µM
COc1cccc(-c2csc(-c3cccc(Cl)c3C)n2)c1,> 50,> 50,
CCCCc1ccc(-c2nc(-c3ccccc3)cs2)cc1,> 50,> 50,
Cc1ccc(Cl)cc1-c1nsc(-c2ccc(Cl)cc2C)n1,,0.44,Ratio [2]: 4.9
Cc1ccc(-c2nc(-c3ccccc3)cs2)c(Br)c1,> 50,,
Fc1ccccc1-c1nsc(-c2ccccc2F)n1,,,IC50 [4]: > 50 µM; inhibition [5]: 12.9%; IC50 [6]: > 50 µM; inhibition (HEK293): 40.7%; inhibition at 50 µM (Aromatase [7]): 53.2%; IC50 (Aromatase [8]): > 50 µM
COc1cccc(-c2csc(-c3cccc(OC)c3F)n2)c1,> 50,> 50,
c1ccc(-c2nsc(-c3ccccc3)n2)cc1,> 50,,IC50 [4]: 47.7 µM; IC50 [6]: > 50 µM; inhibition at 50 µM (Aromatase [7]): 60.2%
Fc1ccccc1-c1nsc(-c2ccccc2)n1,> 50,,
COc1cccc(-c2noc(-c3cccc(OC)c3)n2)c1,> 50,,
COc1cccc(-c2nc(-c3ccccc3)cs2)c1,> 50,,IC50 [4]: 2.7 µM; IC50 [6]: > 50 µM; inhibition at 50 µM (Aromatase [7]): 35.5%; IC50 (Aromatase [8]): > 50 µM
Brc1cccc(-c2nc(-c3ccccc3)cs2)c1,> 50,,
COc1cccc(-c2csc(-c3ccc(C)cc3Br)n2)c1,> 50,,
CCCCc1ccc(-c2nc(-c3cccc(OC)c3)cs2)cc1,> 50,> 50,
COc1cccc(-c2csc(-c3cccc(F)c3F)n2)c1,> 50,,
COc1cccc(-c2csc(-c3cccc(Br)c3)n2)c1,> 50,> 50,
FC(F)(F)c1ccccc1-c1nc(-c2ccccc2)cs1,> 50,> 50,
Fc1ccccc1-c1nc(-c2ccccc2)ns1,,,CD [9]: 0.1 µM
Cc1c(Cl)cccc1-c1nsc(-c2cccc(Cl)c2C)n1,,> 50,

# From ChEMBL document CHEMBL2203005 (Bioorg Med Chem, 2012)
